Results published in ChEMBL document CHEMBL5357066, “Development of Novel Membrane Disrupting Lipoguanidine Compounds Sensitizing Gram-Negative Bacteria to Antibiotics” (ACS Med Chem Lett, 2024).
Converted amounts (≈) assume the structure as drawn.

Legend:
[1] = test system: Klebsiella pneumoniae; experiment: Antibacterial activity against Klebsiella pneumoniae M6 assessed as bacterial growth inhibition incubated for overnight by microbroth dilution method
[2] = test system: Acinetobacter baumannii; experiment: Antibacterial activity against Acinetobacter baumannii ATCC 17978 assessed as bacterial growth inhibition incubated for overnight by microbroth dilution method; assay type: functional
Procedure, shortened: (§1)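 Broth microdilution in Tryptic Soy Broth. DMSO stocks were diluted in TSB as 2-fold series. Overnight TSB cultures were back-diluted to OD 0.01 and mixed 1:1 with compound. Incubation was overnight at 37 °C. MIC was the lowest concentration without visible growth (<0.1 OD600). DMSO vehicle was checked at equivalent concentrations.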

[3] = test system: Staphylococcus aureus; experiment: Antibacterial activity against methicillin sensitive Staphylococcus aureus 1199B assessed as bacterial growth inhibition incubated for overnight by microbroth dilution method; assay type: functional
Procedure, shortened: (§2)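 Microbroth dilution in Tryptic Soy Broth. DMSO stocks were diluted in TSB as 2-fold series. Overnight TSB cultures were back-diluted to OD 0.01 and mixed 1:1 with compound. Incubation was overnight at 37 °C. MIC is the lowest concentration with no visible growth (<0.1 OD600). DMSO at equivalent concentrations was checked.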

[4] = test system: Acinetobacter baumannii; experiment: Antibacterial activity against Acinetobacter baumannii AYE assessed as bacterial growth inhibition incubated for overnight by microbroth dilution method; assay type: functional
Procedure, shortened: as §1

[5] = test system: Enterococcus faecalis; experiment: Antibacterial activity against vancomycin resistant Enterococcus faecalis NCTC 12201 assessed as bacterial growth inhibition incubated for overnight by microbroth dilution method; assay type: functional
Procedure, shortened: as §2

[6] = test system: Staphylococcus aureus; experiment: Antibacterial activity against methicillin resistant Staphylococcus aureus USA 300 assessed as bacterial growth inhibition incubated for overnight by microbroth dilution method; assay type: functional
Procedure, shortened: as §2

[7] = test system: Enterococcus faecalis; experiment: Antibacterial activity against vancomycin sensitive Enterococcus faecalis NCTC 775 assessed as bacterial growth inhibition incubated for overnight by microbroth dilution method
[8] = test system: Pseudomonas aeruginosa; experiment: Antibacterial activity against Pseudomonas aeruginosa NCTC 13437 assessed as bacterial growth inhibition incubated for overnight by microbroth dilution method; assay type: functional
Procedure, shortened: as §1

[9] = test system: Klebsiella pneumoniae; experiment: Antibacterial activity against ESBL Klebsiella pneumoniae NCTC 13368 assessed as bacterial growth inhibition incubated for overnight by microbroth dilution method
[10] = test system: Staphylococcus aureus; experiment: Antibacterial activity against methicillin resistant Staphylococcus aureus NCTC 13616 assessed as bacterial growth inhibition incubated for overnight by microbroth dilution method; assay type: functional
Procedure, shortened: as §2

[11] = test system: Enterococcus faecium; experiment: Antibacterial activity against vancomycin resistant Enterococcus faecium NCTC 12204 assessed as bacterial growth inhibition incubated for overnight by microbroth dilution method; assay type: functional
Procedure, shortened: as §2

[12] = test system: Pseudomonas aeruginosa; experiment: Antibacterial activity against Pseudomonas aeruginosa PAO1 assessed as bacterial growth inhibition incubated for overnight by microbroth dilution method; assay type: functional
Procedure, shortened: as §1

[13] = test system: Staphylococcus aureus; experiment: Antibacterial activity against methicillin sensitive Staphylococcus aureus ATCC 9144 assessed as bacterial growth inhibition incubated for overnight by microbroth dilution method; assay type: functional
Procedure, shortened: as §2

[14] = test system: Escherichia coli; experiment: Antibacterial activity against Escherichia coli NCTC 12923 assessed as bacterial growth inhibition incubated for overnight by microbroth dilution method; assay type: functional
Procedure, shortened: as §1

[15] = test system: Acinetobacter baumannii; experiment: Synergistic antibacterial activity against Acinetobacter baumannii AYE assessed as fold change in rifampicin MIC at <=0.25 times MIC incubated for overnight by microbroth dilution checkerboard assay relative to rifampicin alone; assay type: functional
Procedure, shortened: (§3)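 Checkerboard microdilution under MIC conditions (TSB, overnight, 37 °C). Two-fold series of each agent were combined on one plate before bacteria were added, and single-agent MICs were measured on the same plate. FIC = sum of combination MIC/alone MIC for each agent, taken from the most synergistic well. Three independent repeats, mean ± SD. ≤0.5 was taken as strong synergy and 0.5–<1 as weak.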

[16] = test system: Pseudomonas aeruginosa; experiment: Synergistic antibacterial activity against Pseudomonas aeruginosa NCTC 13437 assessed as rifampicin MIC at <=0.25 times MIC incubated for overnight by microbroth dilution checkerboard assay; assay type: functional
Procedure, shortened: (§4)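 Checkerboard microdilution in Tryptic Soy Broth, run like the MIC assay. Overnight TSB cultures were back-diluted to OD 0.01 and added 1:1 to the combined two-fold series of both agents, then incubated overnight at 37 °C. Growth/no-growth was called at <0.1 OD600. MICs alone were read on the same plates. FIC index came from the most synergistic well; three independent repeats, mean ± SD.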

[17] = test system: Acinetobacter baumannii; experiment: Synergistic antibacterial activity against Acinetobacter baumannii AYE assessed as rifampicin MIC at <=0.25 times MIC incubated for overnight by microbroth dilution checkerboard assay; assay type: functional
Procedure, shortened: as §3

[18] = test system: Klebsiella pneumoniae; experiment: Synergistic antibacterial activity against […] Klebsiella pneumoniae M6 assessed as rifampicin MIC at <=0.25 times MIC incubated for overnight by microbroth dilution checkerboard assay; assay type: functional
Procedure, shortened: (§5)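 Checkerboard run under the MIC conditions (TSB, overnight, 37 °C). Antibiotic and lipoguanidine 2-fold series were combined on one plate before bacteria were added. Growth/no-growth was scored as for the MIC (<0.1 OD600). Single-agent MICs were measured on the same plates. Three independent repeats were done.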

[19] = test system: Klebsiella pneumoniae; experiment: Synergistic antibacterial activity against Klebsiella pneumoniae NCTC 13368 assessed as fold change in rifampicin MIC at <=0.25 times MIC incubated for overnight by microbroth dilution checkerboard assay relative to rifampicin alone; assay type: functional
Procedure, shortened: as §5

[20] = test system: Escherichia coli; experiment: Synergistic antibacterial activity against Escherichia coli NCTC 12923 assessed as rifampicin MIC at <=0.25 times MIC incubated for overnight by microbroth dilution checkerboard assay; assay type: functional
Procedure, shortened: as §3

[21] = test system: Pseudomonas aeruginosa; experiment: Synergistic antibacterial activity against Pseudomonas aeruginosa PAO1 assessed as fold change in rifampicin MIC at <=0.25 times MIC incubated for overnight by microbroth dilution checkerboard assay relative to rifampicin alone; assay type: functional
Procedure, shortened: as §4

[22] = test system: Acinetobacter baumannii; experiment: Synergistic antibacterial activity against Acinetobacter baumannii ATCC 17978 assessed as fold change in rifampicin MIC at <=0.25 times MIC incubated for overnight by microbroth dilution checkerboard assay relative to rifampicin alone; assay type: functional
Procedure, shortened: as §3

[23] = test system: Acinetobacter baumannii; experiment: Synergistic antibacterial activity against Acinetobacter baumannii ATCC 17978 assessed as rifampicin MIC at <=0.25 times MIC incubated for overnight by microbroth dilution checkerboard assay; assay type: functional
Procedure, shortened: as §3

[24] = test system: Pseudomonas aeruginosa; experiment: Synergistic antibacterial activity against Pseudomonas aeruginosa PAO1 assessed as rifampicin MIC at <=0.25 times MIC incubated for overnight by microbroth dilution checkerboard assay; assay type: functional
Procedure, shortened: as §4

[25] = test system: Escherichia coli; experiment: Synergistic antibacterial activity against Escherichia coli NCTC 12923 assessed as fold change in rifampicin MIC at <=0.25 times MIC incubated for overnight by microbroth dilution checkerboard assay relative to rifampicin alone; assay type: functional
Procedure, shortened: as §3

[26] = test system: Klebsiella pneumoniae; experiment: Synergistic antibacterial activity against Klebsiella pneumoniae NCTC 13368 assessed as rifampicin MIC at <=0.25 times MIC incubated for overnight by microbroth dilution checkerboard assay; assay type: functional
Procedure, shortened: as §3

[27] = test system: Pseudomonas aeruginosa; experiment: Synergistic antibacterial activity against Pseudomonas aeruginosa NCTC 13437 assessed as fold change in rifampicin MIC at <=0.25 times MIC incubated for overnight by microbroth dilution checkerboard assay relative to rifampicin alone; assay type: functional
Procedure, shortened: as §4

SMILES	MIC [1] [µg/mL]	MIC [2] [µg/mL]	MIC [3] [µg/mL]	MIC [4] [µg/mL]	MIC [5] [µg/mL]	MIC [6] [µg/mL]	MIC [7] [µg/mL]	MIC [8] [µg/mL]	MIC [9] [µg/mL]	MIC [10] [µg/mL]	MIC [11] [µg/mL]	MIC [12] [µg/mL]	MIC [13] [µg/mL]	MIC [14] [µg/mL]	fold change (FC) [15]	MIC [16] [µg/mL]	MIC [17] [µg/mL]	MIC [18] [µg/mL]	fold change (FC) [19]	MIC [20] [µg/mL]	other results
CCCCCCCC/C=C\CCCCCCCCNC(=N)NCCCCCCCCNC(=N)NCCCCCCCC/C=C\CCCCCCCC	> 128	128 (≈ 176 µM)	32 (≈ 43.9 µM)	> 128	> 64	64 (≈ 87.8 µM)	64 (≈ 87.8 µM)	> 128	> 128	> 64	32 (≈ 43.9 µM)	> 128	64 (≈ 87.8 µM)	128 (≈ 176 µM)							
CCCCCCCC/C=C\CCCCCCCCNC(=N)NCCCCCCCCNC(=N)N	64 (≈ 134 µM)	16 (≈ 33.4 µM)	4 (≈ 8.35 µM)	16 (≈ 33.4 µM)	4 (≈ 8.35 µM)	2 (≈ 4.18 µM)	4 (≈ 8.35 µM)	> 128	128 (≈ 267 µM)	4 (≈ 8.35 µM)	4 (≈ 8.35 µM)	> 128	4 (≈ 8.35 µM)	32 (≈ 66.8 µM)							
CCCCCCCC/C=C\CCCCCCCCNC(=N)NCCCCCCCCN	> 128	8 (≈ 18.3 µM)	4 (≈ 9.16 µM)	32 (≈ 73.3 µM)	2 (≈ 4.58 µM)	2 (≈ 4.58 µM)	4 (≈ 9.16 µM)	> 128	32 (≈ 73.3 µM)	4 (≈ 9.16 µM)	4 (≈ 9.16 µM)	> 128	4 (≈ 9.16 µM)	16 (≈ 36.6 µM)							
CCCCC/C=C\C/C=C\CCCCCCCCNC(=N)NCCCCNC(=N)N	32 (≈ 76.1 µM)	32 (≈ 76.1 µM)	4 (≈ 9.51 µM)	> 64	8 (≈ 19 µM)	4 (≈ 9.51 µM)	8 (≈ 19 µM)	64 (≈ 152 µM)	> 64	4 (≈ 9.51 µM)	8 (≈ 19 µM)	64 (≈ 152 µM)	4 (≈ 9.51 µM)	8 (≈ 19 µM)	>=4	4	≤ 0.125	≤ 0.125	>=4	4	fold change (FC) [21]: >=4; fold change (FC) [22]: >=4; MIC [23]: ≤ 0.125 µg/mL; MIC [24]: 2 µg/mL; fold change (FC) [25]: >=4; MIC [26]: ≤ 0.125 µg/mL; fold change (FC) [27]: >=4
N=C(N)NCCCCCCCCNC(=N)N	> 128	> 128	> 128	> 128	> 128	128 (≈ 561 µM)	> 128	> 128	> 128	> 128	> 128	> 128	128 (≈ 561 µM)	> 128	0	32	8	16	0	8	fold change (FC) [21]: 0; fold change (FC) [22]: >=4; MIC [23]: 1 µg/mL; MIC [24]: 32 µg/mL; fold change (FC) [25]: 0; MIC [26]: 32 µg/mL; fold change (FC) [27]: 0
CCCCCCCC/C=C\CCCCCCCCNC(=N)NCCN(CCN)CCN	> 128	64 (≈ 146 µM)	4 (≈ 9.12 µM)	128 (≈ 292 µM)	4 (≈ 9.12 µM)	4 (≈ 9.12 µM)	4 (≈ 9.12 µM)	32 (≈ 72.9 µM)	> 128	4 (≈ 9.12 µM)	4 (≈ 9.12 µM)	64 (≈ 146 µM)	8 (≈ 18.2 µM)	8 (≈ 18.2 µM)							
NCCCCCCCCN=C(N)N	> 128	> 128	> 128	> 128	> 128	128 (≈ 687 µM)	> 128	> 128	> 128	> 128	> 128	> 128	128 (≈ 687 µM)	128 (≈ 687 µM)	>=4	32	4	16	0	16	fold change (FC) [21]: 0; fold change (FC) [22]: >=4; MIC [23]: 1 µg/mL; MIC [24]: 32 µg/mL; fold change (FC) [25]: 0; MIC [26]: 32 µg/mL; fold change (FC) [27]: 0
